Key:
MS2 coat protein [1] = test: apparent Kd, MS2 coat protein; higher = weaker binding; RNA-MaP array; tryptophan 2.4 mM where present
Procedure, shortened: (§1)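 Apparent Kd: the median of filtered binding-curve fits from single clusters. Designs were transcribed on Illumina sequencing-chip clusters by stalled E. coli RNA polymerase and titrated with SNAP-549-labelled MS2 coat protein from 0.7 or 1.5 nM, doubling to 3 µM, in 100 mM Tris-HCl pH 7.5, 80 mM KCl, 4 mM MgCl2, BSA, DTT, yeast tRNA and Tween-20. Each series ran without and then with constant ligand, and green signal was normalised to red-channel RNA signal and control-cluster median Fmax.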

MS2 coat protein [2] = test: apparent Kd, MS2 coat protein; higher = weaker binding; RNA-MaP array; theophylline 2 mM where present
Procedure, shortened: as §1

[3] = designed as: OFF switch for tryptophan, no ligand
[4] = ligand present: tryptophan, designed as: OFF switch for tryptophan
[5] = designed as: ON switch for tryptophan, no ligand
[6] = ligand present: tryptophan, designed as: ON switch for tryptophan
[7] = designed as: ON switch for theophylline, no ligand
[8] = ligand present: theophylline, designed as: ON switch for theophylline

| Sequence | apparent Kd (MS2 coat protein [1]; [3]) [nM] | apparent Kd (MS2 coat protein [1]; [4]) [nM] | apparent Kd (MS2 coat protein [1]; [5]) [nM] | apparent Kd (MS2 coat protein [1]; [6]) [nM] | also measured |
| --- | --- | --- | --- | --- | --- |
| AAUGUAUGGCACAUGAGGAUCACCCAUGUGCGAGGACCGGUACGGCCGCCACUCGGUCGUGGGUUCUUAUUACUAUACAUUAAUG | 10.7 | 12.3 | – | – | – |
| ACCUGCGUUUGUUUCUUUCUGACGCAGGUUCGAGGACCGGUACGGCCGCCACUCGGACAUGAGGAUCACCCAUGUUUGAAAUGGG | 253 | 227 | – | – | – |
| CUAUAAGUACCGGUCCUCAGAUCCUCAUGACGAGGACCGGUACGGCCGCCACUCGAAACAUGAGGAUCACCCAUGUAAUAAUACC | 35.5 | 19.9 | – | – | – |
| GGUAUAUAGGCGGCCGCCACUGAUUUUCAUAUAUAUAUAACAUGAGGAUCACCCAUGUAGAUAUACAGGACCGGGCCUAUAUAUU | – | – | 14.9 | 12.8 | – |
| AAUACCGGAUCGGCCGCCACUGGUUGGCCCUGUGUACAUGAGGAUCACCCAUGUCCAUCCCAAGCCAGGACCGGGAUCUUUGUGU | – | – | 16.7 | 10.1 | – |
| GCAUCCUAGUCGGCCGCCACUGCACGAUCAGUGGCAGAUCGUCAACAUGAGGAUCACCCAUGUAGCAGGACCGGGACUAGGAUGC | – | – | 17.6 | 24.6 | – |
| AAUCGUAAGGCGGCCGCCACUACACAUGAGGAUCACCCAUGUCUCGCAGGCUUGCGUUGGGAUAGUAGGACCGGGCCAGUAAUAA | 25.1 | 21.8 | – | – | – |
| CUGCCUGCCUCACAUGAGGAUCACCCAUGUCGAGGACCGGUACGGCCGCCACUCGUCGUCGGUAAUACAGGCAUUGAAUAAUAUA | 10.3 | 37.5 | – | – | – |
| AUGGUCGACGAUCUGCGAAAAGCAGAUCGACGAGGACCGGUACGGCCGCCACUCGUGUUUAUUUAACAUGAGGAUCACCCAUGUA | – | – | 80.2 | 22.3 | – |
| CGAUAUAUAGCGGCCGCCACUUACUCAUGAGGUAACAACAUGAGGAUCACCCAUGUUUGAGGAUCAAGGACCGGGCUAUGUAUCG | – | – | 27.4 | 18 | – |
| UUUAUUAUUGACUCGUUAUUGUUUUUGGAUCGAGGACCGGUACGGCCGCCACUCGUGAUAUACAUGAGGAUCACCCAUGUUAGCA | – | – | 14.9 | 12.8 | – |
| GCAUCCUAGUCGGCCGCCACUGCAACAUGAGGAUCACCCAUGUCUGUAUGUGAUCCAUGCAGUAGCAGGACCGGGACUAGGAUGC | – | – | 501 | 130 | – |
| AGCCACUCGAGUGAUCCUCACGAGUGGCAACGAGGACCGGUACGGCCGCCACUCGAAUAACAUGAGGAUCACCCAUGUUUAUAAU | – | – | 93.2 | 96.2 | – |
| UGAUACCAGUCGGCCGCCACUACAUGAGGAUCACCCAUGUAUCCUCAACUGCUAGAUACUAGCAGUAGGACCGGGACUGGUAUCU | 307 | 1150 | – | – | – |
| AUCUUUGGCGAUCUGGGAAAACCAGAUCGACGAGGACCGGUACGGCCGCCACUCGUGUAUAAUAUACAUGAGGAUCACCCAUGUA | – | – | 47.5 | 30.5 | – |
| UACAUGAGGAUCACCCAUGUAUUGCCGGUACGAGGACCGGUACGGCCGCCACUCGGAGCAUGAGGAUCACCCAUGUGCUGCUAUG | – | – | 66.2 | 51.8 | – |
| UGUGUGUGACCAGGAAAUGGUCACACACAGCGAGGACCGGUACGGCCGCCACUCGGCCGUACAUGAGGAUCACCCAUGUCGGGUA | – | – | 674 | 741 | – |
| GGAUAGGACACGGCCGCCACUGCCUAGGAUACUAGCAACAUUUGGGUACAUGAGGAUCACCCAUGUAGGACCGGGUGUCCUAUCG | 49.2 | 53.9 | – | – | – |
| GUUUAAAGGUCGGCCGCCACUGUAGGAUGUGUUCUUUCACAUGAGGAUCACCCAUGUUGUUAUUAUAGGACCGGGAUUUUAGGAC | 27.1 | 22.4 | – | – | – |
| AGAGCAUUGACGGCCGCCACUCGUGUCACAUGAGGAUCACCCAUGUGAUGGGUGAUAGCCCGGUUGAGGACCGGGUCAAUGCUCA | – | – | 13.7 | 19.2 | – |

| Sequence | apparent Kd (MS2 coat protein [1]; [3]) [nM] | apparent Kd (MS2 coat protein [1]; [4]) [nM] | apparent Kd (MS2 coat protein [1]; [5]) [nM] | apparent Kd (MS2 coat protein [1]; [6]) [nM] | also measured |
| --- | --- | --- | --- | --- | --- |
| AGAUUCGACACGGCCGCCACUUGUGGUGGAUUAUCCUAUGUCGAACAUGAGGAUCACCCAUGUACAAGGACCGGGUGUUGAGUCU | 401 | 119 | – | – | – |
| ACAUGAGGAUCACCCAUGUUAAACAGGGUGCGAGGACCGGUACGGCCGCCACUCGGACAUUAUUACGAGUGAAUGGUAACGAUGU | 19.9 | 20 | – | – | – |
| CUACAUUUGUAGAAACCGGUCAACAAUAAUCGAGGACCGGUACGGCCGCCACUCGAUGUGAAAUACACAUGAGGAUCACCCAUGU | – | – | 15.9 | 16.9 | – |
| GGAUCAGGAUCGGCCGCCACUGAUAGUGAUCCAACGACAUGAGGAUCACCCAUGUACAUUUUAAUCAGGACCGGGAUCAAGUUCC | 129 | 209 | – | – | – |
| CUACAUUUGUAGAAACCGGUCACCGUUACUCGAGGACCGGUACGGCCGCCACUCGUGUCACGUGAUACAUGAGGAUCACCCAUGU | – | – | 37.4 | 31.3 | – |
| UCGUUUUAGUCGGCCGCCACUGUAUGCAUGUUUAACAUGAGGAUCACCCAUGUCCCGUACUAUAACAGGACCGGGACGUAAUAGA | – | – | 168 | 100 | – |
| GUCCAAAGGUCGGCCGCCACUGUAGAGUGUGUUCUUUCACAUGAGGAUCACCCAUGUUGUUAUUAUAGGACCGGGAUUGUAGGAC | 20.4 | 28.1 | – | – | – |
| GAGUAGUAGACGGCCGCCACUAAACAUGAGGAUCACCCAUGUAGUGAUCCGUUACCUAGCGUAGAUAGGACCGGGUCAGAUAGUA | 26 | 29.2 | – | – | – |
| UAUAUAUAUCACGAACUGUGGUGUAUGUCUCGAGGACCGGUACGGCCGCCACUCGCGCGGCCUCACAUGAGGAUCACCCAUGUCC | 89.2 | 113 | – | – | – |
| UGUCAUGGAAACAUGACUGGUUCUACCGGUCGAGGACCGGUACGGCCGCCACUCGAUUGGUGGCACAUGAGGAUCACCCAUGUUA | – | – | 28.2 | 30 | – |
| UAUCUACAUGAAUAGGUUAUUCGAUUAUUUCGAGGACCGGUACGGCCGCCACUCGUUAACAUAUACAUGAGGAUCACCCAUGUUA | – | – | 16.9 | 15.9 | – |
| UUGUGGCGCUCGGCCGCCACUCCGACAUGAGGAUCACCCAUGUUCUACAUGAGGAUCACCCAUGUGAGGACCGGGAGACACUUCC | 104 | 103 | – | – | – |
| CGCCACAUGAGGAUCACCCAUGUCUUGGCGCGAGGACCGGUACGGCCGCCACUCGCGUUUCAGUGAGCGCAUGCGUCCUUGGUAU | 18.3 | 26.1 | – | – | – |
| UUAGUAACGACGGCCGCCACUGGAUAUGAACAUGAGGAUCACCCAUGUAGAGAUCCUAGAAUAAACAGGACCGGGUCUGAUAAUA | 17.2 | 53.4 | – | – | – |
| CUAAUUAAAUCGGCCGCCACUUACUCAUGAGGUAACAACAUGAGGAUCACCCAUGUUUGAGGAUCAAGGACCGGGAUUUAAUUAG | – | – | 28.9 | 18.2 | – |
| ACAUUGCGCUCGGCCGCCACUGCCUUAUGAUUAUAAGGAUUAAUGAACAUGAGGAUCACCCAUGUCAGGACCGGGAGCGAACCAU | – | – | 13.7 | 13.4 | – |
| UUCACAUGAUCUGAAUAUACAGAAAAGAAACGAGGACCGGUACGGCCGCCACUCGUGCCGGAAACAUGAGGAUCACCCAUGUGUU | 24.2 | 22 | – | – | – |
| CAUACUUUAGUAUGACGUGUGGGCAGUGAUACCAGAUACGAAAGUAUCCCUUGGCAGCACAACAUGAGGAUCACCCAUGUAAUUA | – | – | – | – | apparent Kd (MS2 coat protein [2]; [7]): 20.5 nM; apparent Kd (MS2 coat protein [2]; [8]): 31.3 nM |
| ACAUGAGGAUCACCCAUGUGCCGUCUUGAUACCAGACGCGAAGUAGUCCCUUGGCAGCAAAUACGUGAGGGUCGCGCAUGUGUAA | – | – | – | – | apparent Kd (MS2 coat protein [2]; designed as: OFF switch for theophylline, no ligand): 24.1 nM; apparent Kd (MS2 coat protein [2]; ligand present: theophylline, designed as: OFF switch for theophylline): 34.7 nM |
| GGUGGGACUUGUGAUACCAGCCCAGUUCUAAUCGAACUGCACAUGAGGAUCACCCAUGUCGGCCCUUGGCAGCAUGAGUAUUUAU | – | – | – | – | apparent Kd (MS2 coat protein [2]; [7]): 322 nM; apparent Kd (MS2 coat protein [2]; [8]): 19.3 nM |
